Drawing on ChEMBL document CHEMBL3352250, “Antibacterial secondary metabolites from an endophytic fungus, Eupenicillium sp. LG41” (2014), this text covers MIC for ten compounds.

Assay type in all cases: functional
One experiment concerns Aspergillus aculeatus. Put plainly: Antimicrobial activity against Aspergillus aculeatus incubated for 48 hrs by disk diffusion method. In outline:
(§1)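 Disk diffusion on potato dextrose agar, 4 mm deep. Mycelia are macerated in a sterile mortar to a homogeneous inoculum and 200 μL is spread. 6.0 mm disks carry 40 μL of sample, air-dried. Plates are held 2 h at 4 °C, then incubated 48 h at 28 °C. Solvent-disk, organism and sterility controls are included. Triplicate.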

The subject of a further experiment is Acinetobacter sp. The experiment is described as follows: Antimicrobial activity against Acinetobacter sp. BD4 DSM 586 incubated for 24 hrs by disk diffusion method. The essentials: (§2)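 CLSI disk diffusion on nutrient agar, 4 mm deep, spread with 200 μL inoculum. 6.0 mm paper disks carry 40 μL of sample in HPLC-grade MeOH (0.1 to 10 μg/mL), air-dried. Plates are held 2 h at 4 °C, then incubated 24 h at 37 °C. Controls are streptomycin and gentamicin plus a solvent disk. MIC is derived per CLSI, triplicate.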

The next experiment has as its system Colletotrichum circinans. The experiment is described as follows: Antimicrobial activity against Colletotrichum circinans incubated for 48 hrs by disk diffusion method. In outline: as §1
(In general: A growth-free zone around the sample is the usual read-out of agar diffusion tests.)

A further experiment relates to Escherichia coli. Put plainly: Antimicrobial activity against Escherichia coli DSM 1116 incubated for 24 hrs by disk diffusion method. The essentials:
as §2

A further experiment concerns Bacillus subtilis. The experiment is described as follows: Antimicrobial activity against Bacillus subtilis DSM 1088 incubated for 24 hrs by disk diffusion method. In outline: as §2
The next experiment concerns Staphylococcus aureus. The experiment is described as follows: Antimicrobial activity against Staphylococcus aureus subsp. aureus DSM 799 incubated for 24 hrs by disk diffusion method. In outline: as §2

In brackets after ≈: the same amount, converted by molar mass. Activity calls are given as the source filed them. No cut-off for these calls is given here.

As usually defined, the MIC is the lowest concentration that inhibits growth of the organism. For `CC[C@@H](C)[C@H]1C=C[C@H]2[C@H](O)[C@H](O)C[C@@H](C)[C@@H]2[C@@]1(C)C(=O)/C=C/OC`, the MIC result with Aspergillus aculeatus and in the experiment with Colletotrichum circinans was “inactive” each time. The minimum inhibitory concentration (MIC) against Acinetobacter sp. (BD4 DSM 586, 24 h) is greater than 10 µg/mL; against Escherichia coli (DSM 1116, 24 h) it was 5 µg/mL (≈ 14.9 µM); in the experiment on Bacillus subtilis (DSM 1088, 24 h), greater than 10 µg/mL; in the experiment with Staphylococcus aureus (DSM 799, 24 h) it was 1 µg/mL (≈ 2.97 µM).
Consider `C[C@]1(C(=O)O)[C@@H]2C=C(C(=O)O)CC[C@@H]21`, for which the MIC result with Aspergillus aculeatus and in the experiment on Colletotrichum circinans was “inactive” in each case. Also, the MIC with Acinetobacter sp. (BD4 DSM 586, 24 h) is 5 µg/mL (≈ 25.5 µM); with Escherichia coli (DSM 1116, 24 h), 10 µg/mL (≈ 51 µM); in the experiment on Bacillus subtilis (DSM 1088, 24 h) it was greater than 10 µg/mL; against Staphylococcus aureus (DSM 799, 24 h), greater than 10 µg/mL.
For the compound `COc1cc(O)c2c(O)c3c(c4c2c1[C@]1(C4)C(C)=CCCC1(C)C)[C@H](O)[C@@]1(O)CC(O)=C(C(N)=O)C(=O)[C@@]1(O)C3=O`, the MIC entry in the experiment on Aspergillus aculeatus and in the experiment on Colletotrichum circinans was “inactive” throughout.
Turning to `CN[C@@H]1[C@H](O[C@H]2[C@H](O[C@H]3[C@H](O)[C@@H](O)[C@H](N=C(N)N)[C@@H](O)[C@@H]3N=C(N)N)O[C@@H](C)[C@]2(O)C=O)O[C@@H](CO)[C@H](O)[C@H]1O` [STREPTOMYCIN], the MIC in the experiment with Acinetobacter sp. (BD4 DSM 586, 24 h) worked out at 10 µg/mL (≈ 17.2 µM); in the experiment on Escherichia coli (DSM 1116, 24 h), 1 µg/mL (≈ 1.72 µM); in the experiment with Bacillus subtilis (DSM 1088, 24 h), 5 µg/mL (≈ 8.6 µM); against Staphylococcus aureus (DSM 799, 24 h), 5 µg/mL (≈ 8.6 µM).
With `CC[C@@H](C)[C@H]1C=C[C@H]2[C@H](O)[C@H](O)C[C@@H](C)[C@@H]2[C@@]1(C)C(=O)/C=C\O`, the MIC result in the experiment with Aspergillus aculeatus and in the experiment with Colletotrichum circinans was “inactive” throughout. Further, the MIC against Acinetobacter sp. (BD4 DSM 586, 24 h) is 10 µg/mL (≈ 31 µM); against Escherichia coli (DSM 1116, 24 h), 5 µg/mL (≈ 15.5 µM); with Bacillus subtilis (DSM 1088, 24 h) it was greater than 10 µg/mL; in the experiment with Staphylococcus aureus (DSM 799, 24 h), greater than 10 µg/mL.
With `COC1=C(C2=C(OC)C(=O)c3cc4c(c(O)c3C2=O)C(=O)O[C@H](C)C4)C(=O)c2c(cc3c(c2O)C(=O)O[C@H](C)C3)C1=O`, the MIC entry in the experiment on Aspergillus aculeatus and with Colletotrichum circinans was “inactive” each time.
On to `C=C(C(=O)O)[C@H](CCCCCC)C(=O)O`, for which the MIC entry in the experiment with Aspergillus aculeatus and in the experiment with Colletotrichum circinans was “inactive” throughout. The minimum inhibitory concentration (MIC) against Acinetobacter sp. (BD4 DSM 586, 24 h) was 1 µg/mL (≈ 4.67 µM); against Escherichia coli (DSM 1116, 24 h), 10 µg/mL (≈ 46.7 µM); in the experiment on Bacillus subtilis (DSM 1088, 24 h), greater than 10 µg/mL; against Staphylococcus aureus (DSM 799, 24 h) it was 10 µg/mL (≈ 46.7 µM).
Take GENTAMICIN: the minimum inhibitory concentration (MIC) against Acinetobacter sp. worked out at 5 µg/mL; in the experiment with Escherichia coli, 1 µg/mL; in the experiment on Bacillus subtilis, 1 µg/mL; in the experiment with Staphylococcus aureus, 1 µg/mL.
With `C=C(C(=O)O)[C@H](CCCC)C(=O)O`, the MIC entry with Aspergillus aculeatus and in the experiment on Colletotrichum circinans was “inactive” in each case. Moreover, the minimum inhibitory concentration (MIC) against Acinetobacter sp. (BD4 DSM 586, 24 h) was 1 µg/mL (≈ 5.37 µM); in the experiment on Escherichia coli (DSM 1116, 24 h), 10 µg/mL (≈ 53.7 µM); in the experiment with Bacillus subtilis (DSM 1088, 24 h), greater than 10 µg/mL; against Staphylococcus aureus (DSM 799, 24 h), 10 µg/mL (≈ 53.7 µM).
Regarding `CC(C)=CCC[C@]1(C)[C@@H]2[C@H]1C=C(C(=O)O)C[C@@H]2O`, the MIC entry in the experiment on Aspergillus aculeatus and in the experiment on Colletotrichum circinans was “inactive” in each case. In addition, the MIC was 5 µg/mL (≈ 20 µM) in the experiment on Acinetobacter sp. (BD4 DSM 586, 24 h); 5 µg/mL (≈ 20 µM) in the experiment with Escherichia coli (DSM 1116, 24 h); greater than 10 µg/mL against Bacillus subtilis (DSM 1088, 24 h); greater than 10 µg/mL against Staphylococcus aureus (DSM 799, 24 h).
